Data set [1] is described as follows: Antiinflammatory activity in human SW1353 cells assessed as inhibition of PMA-induced NF-kappaB activity incubated for 30 mins prior to PMA challenge measured after 8 hrs by luciferase reporter gene assay. Format: cell-based. The method in brief: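 SW1353 cells in DMEM/F12 with 10% FBS, electroporated with NF-κB luciferase plasmid (160 V, one 70-ms pulse), plated at 1.25 × 10⁵ cells/well. After 24 h, graded compound concentrations added 30 min before PMA 70 ng/mL, then 8 h incubation. Luciferase read-out, % inhibition versus vehicle, IC50 from dose curves. Sp-1 reporter served as nonspecific control.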
(In general: In a reporter assay the amount or activity of a reporter protein is the signal.)

The nature of data set [2]: Cytotoxicity against pig LLC-PK11 cells up to 25 ug/ml after 48 hrs by neutral red assay relative to control. The following applies: llc-pk11, 48 h. Format: cell-based, Sus scrofa. The method in brief:
(§1)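 Cells grown in RPMI-1640 with 10% bovine calf serum and amikacin at 37 °C, 5% CO2. Seeded at 25,000 cells/well and grown 24 h, then exposed 48 h to samples diluted in serum-free medium. Viability by Neutral Red; % decrease vs vehicle; IC50 from dose curves. Triplicate runs, mean reported; doxorubicin as positive control.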

The subject of data set [3] is Vero. In words: Cytotoxicity against African green monkey Vero cells after 48 hrs by neutral red assay relative to control. The note with it: chlorocebus sabaeus. Format: cell-based. The method in brief:
(§2)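 Cells grown in RPMI-1640 with 10% bovine calf serum and amikacin at 37°C, 5% CO₂. Seeded 25,000 cells/well, grown 24 h, then exposed to compounds diluted in serum-free medium for 48 h. Viability by Neutral Red uptake, % decrease versus vehicle control. IC50 from dose curves, triplicate means. Doxorubicin positive control.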

Data set [4] has as its system SK-OV-3. In words: Cytotoxicity against human SKOV3 cells up to 25 ug/ml after 48 hrs by neutral red assay relative to control. The class given is cell-based. The note with it: sk-ov-3, 48 h. The method, boiled down:
as §1

For data set [5], the system named is BT-549. In words: Cytotoxicity against human BT549 cells up to 25 ug/ml after 48 hrs by neutral red assay relative to control. The class given is cell-based. The note with it: bt-549, 48 h. The method, boiled down: as §1
The test system of data set [6] is KB. In words: Cytotoxicity against human KB cells up to 25 ug/ml after 48 hrs by neutral red assay relative to control. The class given is cell-based. The method in brief: as §1
For data set [7], the system named is SK-MEL. In words: Cytotoxicity against human SK-MEL cells up to 25 ug/ml after 48 hrs by neutral red assay relative to control. The class given is cell-based. The method, boiled down:
as §1

A short description of data set [8]: Cytotoxicity against pig LLC-PK11 cells after 48 hrs by neutral red assay relative to control. The class given is cell-based. The following applies: Sus scrofa, LLC-PK11, 48 h. The method, boiled down:
as §2

In data set [9] the test system is Vero. Description: Cytotoxicity against African green monkey Vero cells up to 25 ug/ml after 48 hrs by neutral red assay relative to control. Format: cell-based. The note with it: chlorocebus sabaeus. The method in brief:
as §1

For data set [10], the system named is SK-OV-3. In words: Cytotoxicity against human SKOV3 cells after 48 hrs by neutral red assay relative to control. The class given is cell-based. The following applies: SK-OV-3, 48 h. The method, boiled down:
as §2

The test system of data set [11] is BT-549. Description: Cytotoxicity against human BT549 cells after 48 hrs by neutral red assay relative to control. Format: cell-based. The following applies: BT-549, 48 h. The method in brief: as §2
Data set [12] concerns KB. In words: Cytotoxicity against human KB cells after 48 hrs by neutral red assay relative to control. The class given is cell-based. The method in brief:
as §2

Data set [13] deals with SK-MEL. Description: Cytotoxicity against human SK-MEL cells after 48 hrs by neutral red assay relative to control. Format: cell-based. The method in brief:
as §2

The target of data set [14] is T1, Nitric oxide synthase, inducible (Mus musculus) (UniProt P29477).
T1 sequence (whole entry): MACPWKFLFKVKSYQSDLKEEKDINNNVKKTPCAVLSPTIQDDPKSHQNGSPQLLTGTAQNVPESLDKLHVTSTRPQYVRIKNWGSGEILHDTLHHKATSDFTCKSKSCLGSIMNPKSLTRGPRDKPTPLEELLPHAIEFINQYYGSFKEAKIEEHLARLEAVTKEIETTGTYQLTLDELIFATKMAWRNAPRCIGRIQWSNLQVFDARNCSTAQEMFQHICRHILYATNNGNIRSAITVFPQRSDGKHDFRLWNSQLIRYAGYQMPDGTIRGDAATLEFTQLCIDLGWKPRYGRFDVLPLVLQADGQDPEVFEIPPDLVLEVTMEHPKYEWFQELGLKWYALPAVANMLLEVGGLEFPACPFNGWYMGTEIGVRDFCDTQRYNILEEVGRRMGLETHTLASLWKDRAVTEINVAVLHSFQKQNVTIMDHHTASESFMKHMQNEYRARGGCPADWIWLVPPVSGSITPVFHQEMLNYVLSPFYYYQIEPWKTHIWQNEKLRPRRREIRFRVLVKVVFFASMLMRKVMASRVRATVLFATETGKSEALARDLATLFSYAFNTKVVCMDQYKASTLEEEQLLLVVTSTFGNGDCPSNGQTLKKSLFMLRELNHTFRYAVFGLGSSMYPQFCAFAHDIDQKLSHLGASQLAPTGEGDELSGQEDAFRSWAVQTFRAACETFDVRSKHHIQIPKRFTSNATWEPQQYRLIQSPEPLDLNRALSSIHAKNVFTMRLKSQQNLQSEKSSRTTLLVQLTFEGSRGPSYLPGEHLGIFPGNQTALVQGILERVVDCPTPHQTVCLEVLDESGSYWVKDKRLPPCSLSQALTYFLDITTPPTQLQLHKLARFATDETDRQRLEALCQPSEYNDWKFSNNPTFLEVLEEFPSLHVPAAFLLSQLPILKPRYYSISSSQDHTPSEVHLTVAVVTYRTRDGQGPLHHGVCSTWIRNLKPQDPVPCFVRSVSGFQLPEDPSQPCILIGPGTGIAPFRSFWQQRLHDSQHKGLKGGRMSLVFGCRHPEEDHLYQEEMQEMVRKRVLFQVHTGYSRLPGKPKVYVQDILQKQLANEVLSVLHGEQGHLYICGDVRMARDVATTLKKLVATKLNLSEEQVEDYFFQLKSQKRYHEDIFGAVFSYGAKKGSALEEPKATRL
In words: Antiinflammatory activity in mouse RAW264.7 cells assessed as inhibition of LPS-induced iNOS activity up to 25 ug/ml incubated for 30 mins prior to LPS challenge measured after 24 hrs by Griess assay. Format: cell-based. The method in brief:
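RAW264.7 macrophages seeded at 50,000 cells/well and grown 24 h to ≥75% confluency. Compounds in serum-free medium added 30 min before LPS (5 μg/mL), then 24 h incubation. Nitrite in the supernatant measured with Griess reagent.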
(In general: Griess reagent forms a coloured azo dye with nitrite.)

Another data set concerns SW1353. In words: Antiinflammatory activity in human SW1353 cells assessed as inhibition of PMA-induced NF-kappaB activity up to 25 ug/ml incubated for 30 mins prior to PMA challenge measured after 8 hrs by luciferase reporter gene assay. Format: cell-based. The method in brief:
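SW1353 chondrosarcoma cells grown in DMEM/F12 with 10% FBS at 37 °C, 5% CO2. Cells electroporated with an NF-κB luciferase plasmid (50 μg/mL, 160 V, one 70-ms pulse) and plated at 1.25 × 10⁵ cells/well. After 24 h, compound was added 30 min before PMA (70 ng/mL), then 8 h incubation. Luciferase read-out as % inhibition vs vehicle; IC50 from dose curves. Sp-1 served as a counter-screen.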

The source made the active and inactive calls. The rule behind the calls is not given here.

Regarding `O=c1sc2ccccc2n1CCCCCN1CCN(CCn2c(=O)sc3ccccc32)CC1`, the values for the IC50 (in data set [1]; in the data set on Vero [3]) were 1.71 µM and 23.8 µM, respectively. Further, the Activity entry (in [2]; in the data set on SK-OV-3 [4]; in the data set on BT-549 [5]; in the data set with KB [6]; in the data set with SK-MEL [7]) was “Non-toxic” in each case.
As for `O=c1sc2ccccc2n1CCCCN1CCN(CCCn2c(=O)sc3ccccc32)CC1`, the figures for the IC50 in data set [1] and in [8] were 1.71 µM and 19.2 µM, respectively. Further, the Activity result in the data set with Vero [9], in the data set on SK-OV-3 [4], with BT-549 [5], with KB [6] and with SK-MEL [7] was “Non-toxic” each time.
`O=c1oc2ccccc2n1CCCCCN1CCN(CCCCCn2c(=O)oc3ccccc32)CC1`: the IC50 in data set [1] came out at 3.43 µM; in the data set with Vero [3], 19.4 µM. For the same compound, the Activity result (in data set [2]; with SK-OV-3 [4]; in the data set with BT-549 [5]; with KB [6]; in the data set on SK-MEL [7]) was “Non-toxic” throughout.
For the compound `COc1cccc2c1C(=O)c1c(O)c3c(c(O)c1C2=O)C[C@@](O)(C(=O)CO)C[C@@H]3O[C@H]1C[C@H](N)[C@H](O)[C@H](C)O1` [DOXORUBICIN], the IC50 in data set [8] was 0.79 µM; with Vero [3], 0.92 µM; in the data set on SK-OV-3 [10], 0.2 µM; in the data set with BT-549 [11], 0.17 µM; in the data set on KB [12], 0.22 µM; in the data set with SK-MEL [13] it was 0.14 µM.
With `O=c1oc2ccccc2n1CCCCN1CCN(CCn2c(=O)oc3ccccc32)CC1`, the inhibition entry (in data set [14]; in the data set on SW1353) was “inactive” in each case. For the same compound, the Activity result (in data set [2]; in the data set with Vero [9]; in the data set with SK-OV-3 [4]; with BT-549 [5]; with KB [6]; in the data set on SK-MEL [7]) was “Non-toxic” throughout.
For the compound `O=c1oc2ccccc2n1CCN1CCN(CCn2c(=O)oc3ccccc32)CC1`, the inhibition result (in [14]; in the data set on SW1353) was “inactive” each time. Further, the Activity entry (in [2]; with Vero [9]; with SK-OV-3 [4]; in the data set on BT-549 [5]; with KB [6]; in the data set on SK-MEL [7]) was “Non-toxic” in each case.
Turning to `O=c1sc2ccccc2n1CCN1CCN(CCn2c(=O)sc3ccccc32)CC1`, the inhibition entry (in data set [14]; with SW1353) was “inactive” each time. The Activity result (in data set [2]; in the data set with Vero [9]; with SK-OV-3 [4]; with BT-549 [5]; in the data set on KB [6]; in the data set with SK-MEL [7]) was “Non-toxic” in each case.
Take `O=c1sc2ccccc2n1CCCCCN1CCN(CCCCCn2c(=O)sc3ccccc32)CC1`: the Activity result (in [2]; in the data set on Vero [9]; in the data set with KB [6]) was “Non-toxic” each time. The results for the IC50 in the data set on SK-OV-3 [10], in the data set with BT-549 [11] and in the data set on SK-MEL [13] were 25 µM, 19.3 µM and 19.8 µM, respectively.
As to `O=c1sc2ccccc2n1CCCN1CCN(CCn2c(=O)sc3ccccc32)CC1`, the inhibition entry (in [14]; in the data set with SW1353) was “inactive” throughout. In data set [8], this compound gave an IC50 of 24.1 µM. The Activity result in the data set on Vero [9], with SK-OV-3 [4], with BT-549 [5], with KB [6] and in the data set with SK-MEL [7] was “Non-toxic” throughout.
`O=c1oc2ccccc2n1CCCCN1CCN(CCCCn2c(=O)oc3ccccc32)CC1`: the inhibition result (in data set [14]; in the data set on SW1353) was “inactive” throughout. Further, the Activity entry (in data set [2]; with Vero [9]; with SK-OV-3 [4]; in the data set with BT-549 [5]; in the data set on KB [6]; in the data set on SK-MEL [7]) was “Non-toxic” in each case.
As to `O=c1oc2ccccc2n1CCCCCN1CCN(CCCCn2c(=O)oc3ccccc32)CC1`, the inhibition entry in the data set on SW1353 was “inactive”. In addition, the Activity entry (in data set [2]; in the data set on SK-OV-3 [4]; in the data set on BT-549 [5]; with KB [6]; in the data set with SK-MEL [7]) was “Non-toxic” in each case. Besides, the IC50 with Vero [3] amounted to 17.6 µM.
For the compound `O=c1sc2ccccc2n1CCCCCCN1CCN(CCCCn2c(=O)sc3ccccc32)CC1`, the IC50 in [1] came to 0.83 µM; with BT-549 [11], 21.3 µM; in the data set with KB [12], 19.5 µM; in the data set on SK-MEL [13], 14.5 µM. The Activity entry (in data set [2]; with Vero [9]; with SK-OV-3 [4]) was “Non-toxic” each time.
Take `O=c1sc2ccccc2n1CCCN1CCN(CCCn2c(=O)sc3ccccc32)CC1`: the inhibition result in the data set with SW1353 was “inactive”. In data set [8], the concentration for half-maximal inhibition (IC50) was determined as 23.5 µM. Moreover, the Activity entry in the data set on Vero [9], with SK-OV-3 [4], in the data set on BT-549 [5], with KB [6] and in the data set with SK-MEL [7] was “Non-toxic” in each case.
Consider `c1ccc2oc(SCCCCN3CCN(CCCCSc4nc5ccccc5o4)CC3)nc2c1`, for which the IC50 stood at 1.4 µM in data set [1]; 23.5 µM in data set [8]; 22.5 µM in the data set on BT-549 [11]; 25 µM in the data set with KB [12]; 25 µM in the data set on SK-MEL [13]. The Activity entry in the data set with Vero [9] and with SK-OV-3 [4] was “Non-toxic” each time.
Take `O=c1oc2ccccc2n1CCCN1CCN(CCn2c(=O)oc3ccccc32)CC1`: the inhibition result (in [14]; in the data set on SW1353) was “inactive” in each case. For the same compound, the Activity entry (in data set [2]; in the data set on Vero [9]; in the data set with SK-OV-3 [4]; in the data set on BT-549 [5]; with KB [6]; with SK-MEL [7]) was “Non-toxic” in each case.

As usually defined, the IC50 is the concentration that gives 50% inhibition.

These data come from ChEMBL document CHEMBL3596194, “Design, synthesis and biological evaluation of bivalent benzoxazolone and benzothiazolone ligands as potential anti-inflammatory/analgesic agents” (Bioorg Med Chem, 2015).
